Data from ChEMBL document CHEMBL4007511, “Synthesis and Biological Evaluation of Bile Acid Analogues Inhibitory to Clostridium difficile Spore Germination” (J Med Chem, 2017).
Calls of active or inactive are those of the source. The calls are words filed in the database; no cut-off is given here.

Columns and labels:
Clostridioides difficile [1] = assay: Inhibition of TCA-induced spore germination in Clostridium difficile NAP1 assessed as spore germination at 10 uM measured after 20 mins under anaerobic condition by phase-contrast microscopic analysis relative to control; format: functional; parameters: scale not given: the % may be the effect or the level left
In short: (§1)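 Heat-treated spores exposed to BHIS with 2000 μM taurocholate plus analogue or DMSO control; t0 samples put on ice at once, t20 samples held 20 min at room temperature then iced; phase-bright spores and phase-dark germinated cells counted by hemocytometer under phase-contrast. % germination of total cells; relative value = (t20−t0) test/(t20−t0) control; triplicate, mean ± SD.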

Clostridioides difficile [2] = assay: Inhibition of TCA-induced spore germination in Clostridium difficile NAP1 at 0.2 mM using varying levels of TCA measured after 20 mins under anaerobic condition; format: functional
[3] = human, caco-2, 10 µM
[4] = human, caco-2, 10 µM; remark: listed apart in the source
Clostridioides difficile [5] = assay: Inhibition of TCA-induced spore germination in Clostridium difficile NAP1 at 50 uM measured after 20 mins under anaerobic condition by phase-contrast microscopic analysis; format: functional; in short: as §1
Clostridioides difficile [6] = assay: Antibacterial activity against Clostridium difficile NAP1 assessed as concentration required for complete inhibition of TCA-induced spore germination measured after 20 mins under anaerobic condition; format: functional; settings: NAP1, 20 min, read-out: MEC
In short: (§2)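 Spores (~0.5 McFarland, heat-treated 65 °C for 30 min) inoculated anaerobically into pre-reduced (2–3 h) BHIS (0.5% yeast extract, 0.1% L-cysteine) containing 2000 μM taurocholate plus analogue at varying concentrations; OD600 read each minute for 20 min, normalized to t0. Complete inhibition = relative OD600 ≥0.95 at 20 min; triplicate wells, solvent (DMSO or DMSO/ethanol) controls.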

Clostridioides difficile [7] = assay: Induction of spore germination in Clostridium difficile NAP1 at 1500 to 2000 uM measured after 20 mins under anaerobic condition
Clostridioides difficile [8] = assay: Inhibition of taurocholate/glycine-induced spore germination in Clostridium difficile 630 preincubated for 15 mins followed by taurocholate/glycine addition measured every minute for 90 mins; format: functional
Clostridioides difficile [9] = assay: Inhibition of TCA-induced spore germination in Clostridium difficile NAP1 assessed as compound concentration required for complete inhibition by spectrophotometric method; format: functional; settings: read-out: MEC; in short: as §2
in vitro [10] = settings: human, Caco-2
in vitro [11] = settings: human, Caco-2; remark: listed apart in the source
Clostridioides difficile [12] = assay: Competitive inhibition of taurocholate-induced spore germination in Clostridium difficile UK1 at 0.2 mM by Michaelis-Menten kinetic analysis; format: functional

Row | Structure (SMILES) | minimal effective concentration (Clostridioides difficile [6]) | further results
1 | CO[C@@H]1CC[C@@]2(C)[C@@H](C1)C[C@H](OS(=O)(=O)[O-])[C@@H]1[C@@H]2CC[C@]2(C)[C@@H]([C@H](C)CCC(=O)N3CCCC3)CC[C@@H]12.[Na+] | 50 µM | Activity (Clostridioides difficile [1]): 9%; Ki (Clostridioides difficile [2]): 20 µM; Papp [3]: 0.1 ×10⁻⁶ cm/s; Papp [4]: 2.1 ×10⁻⁶ cm/s; inhibition (Clostridioides difficile [5]): Active
2 | COC(=O)CC[C@@H](C)[C@H]1CC[C@H]2[C@@H]3C[C@H](O)[C@@H]4C[C@H](O)CC[C@]4(C)[C@H]3CC[C@]12C | 500 µM | 
3 | COC(=O)CC[C@@H](C)[C@H]1CC[C@H]2[C@@H]3[C@@H](O)C[C@@H]4C[C@H](O)CC[C@]4(C)[C@H]3CC[C@]12C | 50 µM | 
4 | CC(=O)O[C@@H]1CC[C@@]2(C)[C@@H](C1)C[C@H](OC(C)=O)[C@@H]1[C@@H]2CC[C@]2(C)[C@@H]([C@H](C)CCC(N)=O)CC[C@@H]12 | 50 µM | Activity (Clostridioides difficile [7]): Toxic
5 | CCCCNC(=O)CC[C@@H](C)[C@H]1CC[C@H]2[C@@H]3[C@H](O)C[C@@H]4C[C@H](O)CC[C@]4(C)[C@H]3CC[C@]12C | 500 µM | 
6 | COC(=O)CC[C@@H](C)[C@H]1CC[C@H]2[C@@H]3[C@@H](OC)C[C@@H]4C[C@H](OC)CC[C@]4(C)[C@H]3CC[C@]12C | 500 µM | 
7 | CC(=O)O[C@@H]1CC[C@@]2(C)[C@@H](C1)C[C@@H](OC(C)=O)[C@@H]1[C@@H]2CC[C@]2(C)[C@@H]([C@H](C)CCC(N)=O)CC[C@@H]12 | 50 µM | 
8 | C[C@H](CCC(=O)N1CCCC1)[C@H]1CC[C@H]2[C@@H]3[C@@H](O)C[C@@H]4C[C@H](O)CC[C@]4(C)[C@H]3CC[C@]12C | 100 µM | 
9 | C[C@H](CCC(=O)O)[C@H]1CC[C@H]2[C@@H]3[C@H](O)C[C@@H]4C[C@H](O)CC[C@]4(C)[C@H]3CC[C@]12C [CHENODIOL] | 500 µM | 
10 | COC(=O)CC[C@@H](C)[C@H]1CC[C@H]2[C@@H]3[C@H](OC)C[C@@H]4C[C@H](O)CC[C@]4(C)[C@H]3CC[C@]12C | 500 µM | 
11 | COC(=O)CC[C@@H](C)[C@H]1CC[C@H]2[C@@H]3[C@@H](OC)C[C@@H]4C[C@H](O)CC[C@]4(C)[C@H]3CC[C@]12C | 500 µM | 
12 | C[C@H](CCC(C)(C)O)[C@H]1CC[C@H]2[C@H]3[C@H](CC[C@]12C)[C@@]1(C)CC[C@@H](O)C[C@H]1C[C@@]3(C)O | > 1000 µM | 
13 | C[C@H](CCC(=O)Nc1cccc(S(=O)(=O)O)c1)[C@H]1CC[C@H]2[C@@H]3[C@H](O)C[C@@H]4C[C@H](O)CC[C@]4(C)[C@H]3C[C@H](O)[C@]12C | > 1000 µM | Activity (Clostridioides difficile [1]): 78%; IC50 (Clostridioides difficile [8]): 58 µM
14 | CO[C@@H]1CC[C@@]2(C)[C@@H](C1)C[C@H](OC)[C@@H]1[C@@H]2CC[C@]2(C)[C@@H]([C@H](C)CCC(=O)N3CCCC3)CC[C@@H]12 | 1000 µM | 
15 | C[C@H](CCC(=O)N1CCCC1)[C@H]1CC[C@H]2[C@@H]3[C@H](O)C[C@@H]4C[C@H](O)CC[C@]4(C)[C@H]3CC[C@]12C | 50 µM | 
16 | C[C@H](CCC(=O)O)[C@H]1CC[C@H]2[C@@H]3[C@@H](O)C[C@@H]4C[C@H](O)CC[C@]4(C)[C@H]3CC[C@]12C [URSODIOL] |  | minimal effective concentration (Clostridioides difficile [9]): 500 µM

Row | Structure (SMILES) | minimal effective concentration (Clostridioides difficile [6]) | further results
17 | C[C@H](CCC(=O)NC(C)(C)CO)[C@H]1CC[C@H]2[C@@H]3[C@H](O)C[C@@H]4C[C@H](O)CC[C@]4(C)[C@H]3CC[C@]12C | 500 µM | 
18 | C[C@H](CCC(=O)O)[C@H]1CC[C@H]2[C@@H]3[C@@H](OS(=O)(=O)O)C[C@@H]4C[C@H](O)CC[C@]4(C)[C@H]3CC[C@]12C | 3000 µM | 
19 | CO[C@@H]1CC[C@@]2(C)[C@@H](C1)C[C@@H](OC)[C@@H]1[C@@H]2CC[C@]2(C)[C@@H]([C@H](C)CCC(=O)N3CCCC3)CC[C@@H]12 | 500 µM | 
20 | COC(=O)CC[C@@H](C)[C@H]1CC[C@H]2[C@@H]3[C@H](O)C[C@@H]4C[C@H](OC)CC[C@]4(C)[C@H]3CC[C@]12C | 500 µM | 
21 | CO[C@@H]1CC[C@@]2(C)[C@@H](C1)C[C@@H](O)[C@@H]1[C@@H]2CC[C@]2(C)[C@@H]([C@H](C)CCC(=O)O)CC[C@@H]12 | > 100 µM | Activity (Clostridioides difficile [7]): Toxic
22 | CCCCNC(=O)CC[C@@H](C)[C@H]1CC[C@H]2[C@@H]3[C@@H](O)C[C@@H]4C[C@H](O)CC[C@]4(C)[C@H]3CC[C@]12C | 500 µM | 
23 | CO[C@@H]1CC[C@@]2(C)[C@@H](C1)C[C@@H](OS(=O)(=O)[O-])[C@@H]1[C@@H]2CC[C@]2(C)[C@@H]([C@H](C)CCC(=O)c3nnn[n-]3)CC[C@@H]12.[Na+].[Na+] | 25 µM | Activity (Clostridioides difficile [1]): 51%; Papp A→B at 10 µM (in vitro [10]): 0.4 ×10⁻⁶ cm/s; Papp B→A at 10 µM (in vitro [11]): 0.4 ×10⁻⁶ cm/s
24 | CO[C@@H]1CC[C@@]2(C)[C@@H](C1)C[C@H](OC)[C@@H]1[C@@H]2CC[C@]2(C)[C@@H]([C@H](C)CCC(=O)O)CC[C@@H]12 | > 1000 µM | Activity (Clostridioides difficile [1]): 75%
25 | CO[C@@H]1CC[C@@]2(C)[C@@H](C1)C[C@H](O)[C@@H]1[C@@H]2CC[C@]2(C)[C@@H]([C@H](C)CCC(=O)O)CC[C@@H]12 | > 500 µM | Activity (Clostridioides difficile [7]): Toxic
26 | CO[C@H]1C[C@@H]2C[C@H](O)CC[C@]2(C)[C@H]2CC[C@]3(C)[C@@H]([C@H](C)CCC(=O)O)CC[C@H]3[C@H]12 | > 500 µM | Activity (Clostridioides difficile [7]): Toxic
27 | COC(=O)CC[C@@H](C)[C@H]1CC[C@H]2[C@@H]3[C@H](OC)C[C@@H]4C[C@H](OC)CC[C@]4(C)[C@H]3CC[C@]12C | 500 µM | 
28 | COC(=O)CC[C@@H](C)[C@H]1CC[C@H]2[C@H]3[C@H](CC[C@]12C)[C@@]1(C)CC[C@@H](O)C[C@H]1C[C@@]3(C)O | 50 µM | 
29 | C[C@H](CCC(=O)O)[C@H]1CC[C@H]2[C@@H]3C[C@H](O)[C@@H]4C[C@H](O)CC[C@]4(C)[C@H]3CC[C@]12C [HYODEOXYCHOLIC_ACID] | 500 µM | Activity (Clostridioides difficile [7]): Toxic
30 | COC(=O)CC[C@@H](C)[C@H]1CC[C@H]2[C@@H]3[C@@H](O)C[C@@H]4C[C@H](OC)CC[C@]4(C)[C@H]3CC[C@]12C | 500 µM | 
31 | COC(=O)CC[C@@H](C)[C@H]1CC[C@H]2[C@@H]3[C@H](O)C[C@@H]4C[C@H](O)CC[C@]4(C)[C@H]3CC[C@]12C | 500 µM | Activity (Clostridioides difficile [1]): 73%; Ki (Clostridioides difficile [2]): 118 µM; Ki (Clostridioides difficile [12]): 44 µM
